Data from ChEMBL document CHEMBL1166015, “Design, synthesis, and docking of highly hypolipidemic agents: Schizosaccharomyces pombe as a new model for evaluating alpha-asarone-based HMG-CoA reductase inhibitors” (Bioorg Med Chem, 2010).

Experiments:
[1] = biological target: T1, 3-hydroxy-3-methylglutaryl-coenzyme A reductase (Schizosaccharomyces pombe 972h-, UniProt Q10283); experiment: Inhibition of Schizosaccharomyces pombe HMG-CoA reductase by spectrophotometry
T1 sequence (Q10283 whole entry): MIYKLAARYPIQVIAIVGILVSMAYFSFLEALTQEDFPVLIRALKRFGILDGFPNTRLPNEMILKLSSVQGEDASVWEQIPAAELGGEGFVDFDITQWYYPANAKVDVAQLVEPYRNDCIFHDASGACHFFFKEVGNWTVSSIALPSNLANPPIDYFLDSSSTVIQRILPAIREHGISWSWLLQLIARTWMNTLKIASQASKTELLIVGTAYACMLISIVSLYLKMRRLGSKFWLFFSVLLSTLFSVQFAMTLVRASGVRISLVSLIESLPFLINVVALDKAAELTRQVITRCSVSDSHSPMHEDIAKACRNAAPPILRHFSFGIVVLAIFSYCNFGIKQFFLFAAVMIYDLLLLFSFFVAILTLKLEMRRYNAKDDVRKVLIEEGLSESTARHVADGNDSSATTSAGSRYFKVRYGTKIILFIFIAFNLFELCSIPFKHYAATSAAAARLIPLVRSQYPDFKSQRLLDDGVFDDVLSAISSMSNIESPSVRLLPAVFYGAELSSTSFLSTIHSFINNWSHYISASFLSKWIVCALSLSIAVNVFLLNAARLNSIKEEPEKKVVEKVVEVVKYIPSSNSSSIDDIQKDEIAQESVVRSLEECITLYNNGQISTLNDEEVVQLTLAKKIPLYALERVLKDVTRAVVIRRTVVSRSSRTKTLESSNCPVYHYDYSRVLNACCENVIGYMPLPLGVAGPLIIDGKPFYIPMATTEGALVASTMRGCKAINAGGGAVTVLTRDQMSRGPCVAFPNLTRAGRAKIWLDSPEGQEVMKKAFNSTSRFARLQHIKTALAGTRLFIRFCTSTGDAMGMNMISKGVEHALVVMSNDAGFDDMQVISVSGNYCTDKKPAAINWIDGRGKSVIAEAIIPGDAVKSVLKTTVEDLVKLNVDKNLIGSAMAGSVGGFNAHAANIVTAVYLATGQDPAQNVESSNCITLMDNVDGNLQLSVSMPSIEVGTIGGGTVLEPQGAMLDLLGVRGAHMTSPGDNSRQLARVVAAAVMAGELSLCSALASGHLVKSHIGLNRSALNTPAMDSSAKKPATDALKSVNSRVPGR
Summary of the method: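 Membrane HMGR partially purified from S. pombe 972 h (YPD, 28 °C, 48 h) via centrifugation, Triton X-100 solubilization, 65 °C heat step, ammonium sulfate and calcium phosphate gel. Enzyme activated 37 °C 30 min, pre-incubated with compound (DMSO stocks 1–5 mM) 30 min at 37 °C. Assay: 200 µg enzyme, 0.13 mM HMG-CoA, 50 mM Tris-HCl pH 7.5; started with 0.13 mM NADPH; A340 decrease over 2 min; triplicate; IC50 derived.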

Mus musculus [2] = experiment: Hypolipidemic activity in ICR mouse assessed as decrease in Tyloxapol-induced LDL-cholesterol level at 50 mg/kg, ip administered 1 hr before Tyloxapol challenge and 22, 48 hrs after Tyloxapol challenge measured after 22 hrs relative to control; assay type: functional; design: scale not given: the % may be the effect or the level left; conditions: route oral, in the assay text read “po administered” for “ip administered”
Summary of the method: (§1)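 Male ICR mice (24–27 g), groups of six. Hyperlipidemia induced by ip Tyloxapol (Triton WR 1339) 400 mg/kg in water. Drug given at 5 mL/kg 1 h before and 22 and 48 h after injection; vehicle controls. Blood drawn 22 h post-injection by periorbital bleeding. Serum total cholesterol, HDL-C and triglycerides measured on an automatic analyzer; LDL-C by the Friedewald equation. Values are % of the Tyloxapol group, mean ± SE.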

Mus musculus [3] = experiment: Hypolipidemic activity in high cholesterol diet fed ICR mouse assessed as reduction of triglyceride level at 50 mg/kg/day, po after 12 hrs of last cholesterol challenge relative to control; design: scale not given: the % may be the effect or the level left
Mus musculus [4] = experiment: Hypolipidemic activity in high cholesterol diet fed ICR mouse assessed as reduction of LDL cholesterol level at 50 mg/kg/day, po after 12 hrs of last cholesterol challenge relative to control; design: scale not given: the % may be the effect or the level left
Mus musculus [5] = experiment: Hypolipidemic activity in ICR mouse assessed as decrease in Tyloxapol-induced triglyceride level at 50 mg/kg, ip administered 1 hr before Tyloxapol challenge and 22, 48 hrs after Tyloxapol challenge measured after 22 hrs relative to control; assay type: functional; design: scale not given: the % may be the effect or the level left; conditions: route intraperitoneal; summary of the method: as §1
Mus musculus [6] = experiment: Hypolipidemic activity in ICR mouse assessed as decrease in Tyloxapol-induced total cholesterol level at 50 mg/kg, ip administered 1 hr before Tyloxapol challenge and 22, 48 hrs after Tyloxapol challenge measured after 22 hrs relative to control; assay type: functional; design: scale not given: the % may be the effect or the level left; conditions: route oral, in the assay text read “po administered” for “ip administered”; summary of the method: as §1
Mus musculus [7] = experiment: Hypolipidemic activity in ICR mouse assessed as decrease in Tyloxapol-induced total cholesterol level at 100 mg/kg, ip administered 1 hr before Tyloxapol challenge and 22, 48 hrs after Tyloxapol challenge measured after 22 hrs relative to control; assay type: functional; design: scale not given: the % may be the effect or the level left; conditions: route oral, in the assay text read “po administered” for “ip administered”; summary of the method: as §1
Mus musculus [8] = experiment: Hypolipidemic activity in high cholesterol diet fed ICR mouse assessed as reduction of total cholesterol level at 100 mg/kg/day, ip after 12 hrs of last cholesterol challenge relative to control; assay type: functional; design: scale not given: the % may be the effect or the level left; conditions: route intraperitoneal
Summary of the method: (§2)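 Male ICR mice (24–27 g), six per group, were fed a high-cholesterol diet ad libitum for 6 days (1.0% cholesterol, 0.5% sodium cholate, 5% butter, 30% sucrose, 10% casein, 53.5% chow). Basal-diet mice served as controls. Dosing was 5 mL/kg and solutions were made fresh. Mice were fasted 12 h before sacrifice and bled periorbitally. Serum TC, HDL-C and TG were read on an analyzer, with LDL-C by Friedewald.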

Mus musculus [9] = experiment: Hypolipidemic activity in high cholesterol diet fed ICR mouse assessed as reduction of HDL cholesterol level at 100 mg/kg/day, po after 12 hrs of last cholesterol challenge relative to control; design: scale not given: the % may be the effect or the level left
Mus musculus [10] = experiment: Hypolipidemic activity in high cholesterol diet fed ICR mouse assessed as reduction of triglyceride level at 100 mg/kg/day, po after 12 hrs of last cholesterol challenge relative to control; design: scale not given: the % may be the effect or the level left
Mus musculus [11] = experiment: Hypolipidemic activity in ICR mouse assessed as decrease in Tyloxapol-induced triglyceride level at 100 mg/kg, ip administered 1 hr before Tyloxapol challenge and 22, 48 hrs after Tyloxapol challenge measured after 22 hrs relative to control; assay type: functional; design: scale not given: the % may be the effect or the level left; conditions: route intraperitoneal; summary of the method: as §1
Mus musculus [12] = experiment: Hypolipidemic activity in ICR mouse assessed as decrease in Tyloxapol-induced LDL-cholesterol level at 100 mg/kg, ip administered 1 hr before Tyloxapol challenge and 22, 48 hrs after Tyloxapol challenge measured after 22 hrs relative to control; assay type: functional; design: scale not given: the % may be the effect or the level left; conditions: route oral, in the assay text read “po administered” for “ip administered”; summary of the method: as §1
Mus musculus [13] = experiment: Hypolipidemic activity in high cholesterol diet fed ICR mouse assessed as reduction of total cholesterol level at 50 mg/kg, ip after 12 hrs of last cholesterol challenge relative to control; assay type: functional; design: scale not given: the % may be the effect or the level left; conditions: route intraperitoneal; summary of the method: as §2
Mus musculus [14] = experiment: Hypolipidemic activity in ICR mouse assessed as decrease in Tyloxapol-induced HDL-cholesterol level at 50 mg/kg, ip administered 1 hr before Tyloxapol challenge and 22, 48 hrs after Tyloxapol challenge measured after 22 hrs relative to control; assay type: functional; design: scale not given: the % may be the effect or the level left; conditions: route oral, in the assay text read “po administered” for “ip administered”; summary of the method: as §1
Mus musculus [15] = experiment: Hypolipidemic activity in high cholesterol diet fed ICR mouse assessed as reduction of HDL cholesterol level at 50 mg/kg/day, po after 12 hrs of last cholesterol challenge relative to control; design: scale not given: the % may be the effect or the level left
Mus musculus [16] = experiment: Hypolipidemic activity in ICR mouse assessed as decrease in Tyloxapol-induced HDL-cholesterol level at 100 mg/kg, ip administered 1 hr before Tyloxapol challenge and 22, 48 hrs after Tyloxapol challenge measured after 22 hrs relative to control; assay type: functional; design: scale not given: the % may be the effect or the level left; conditions: route intraperitoneal; summary of the method: as §1
Mus musculus [17] = experiment: Hypolipidemic activity in high cholesterol diet fed ICR mouse assessed as reduction of LDL cholesterol level at 100 mg/kg/day, po after 12 hrs of last cholesterol challenge relative to control; design: scale not given: the % may be the effect or the level left

COC(=O)COc1ccccc1C
IC50 ([1]; read-out: IC50): 91.3 µM

CCCCc1cc(OC)c(OC)cc1OC
IC50 ([1]; read-out: IC50): 219 µM

CCc1ccc(OCC(=O)OC)c([N+](=O)[O-])c1
IC50 ([1]; read-out: IC50): 197 µM

C=CCc1cc(OC)c(OC)cc1O
Activity (Mus musculus [2]): -42.98%
Activity (Mus musculus [3]): -37.78%
Activity (Mus musculus [4]): 26.49%
Activity (Mus musculus [5]): -23.2%
Activity (Mus musculus [6]): -49.79%
Activity (Mus musculus [7]): -54.11%
Activity (Mus musculus [8]): -40.67%
Activity (Mus musculus [9]): -35.96%
Activity (Mus musculus [10]): -42.39%
Activity (Mus musculus [11]): -6.83%
Activity (Mus musculus [12]): -52.07%
IC50 ([1]; read-out: IC50): 78.8 µM
Activity (Mus musculus [13]): -33.45%
Activity (Mus musculus [14]): -39.67%
Activity (Mus musculus [15]): -40.08%
Activity (Mus musculus [16]): -41.77%
Activity (Mus musculus [17]): -44.22%

C/C=C/c1ccc(OCCNC(=O)c2ccc(Cl)cc2)c(OC)c1
IC50 ([1]; read-out: IC50): 129 µM

CCCc1cc(OC)c(OC)cc1O
Activity (Mus musculus [2]): -66.67%
Activity (Mus musculus [3]): -62.42%
Activity (Mus musculus [4]): -60.81%
Activity (Mus musculus [5]): -60.69%
Activity (Mus musculus [6]): -76.85%
Activity (Mus musculus [7]): -55.75%
Activity (Mus musculus [8]): -24.12%
Activity (Mus musculus [9]): -23.07%
Activity (Mus musculus [10]): -38.38%
Activity (Mus musculus [11]): -14.84%
Activity (Mus musculus [12]): -35.05%
IC50 ([1]; read-out: IC50): 73.6 µM
Activity (Mus musculus [13]): -59.76%
Activity (Mus musculus [14]): -38.67%
Activity (Mus musculus [15]): -72.01%
Activity (Mus musculus [16]): -37.36%
Activity (Mus musculus [17]): -22.77%

CCc1ccccc1OCC(=O)OC
IC50 ([1]; read-out: IC50): 506 µM

CCc1ccc(OCC(=O)OC)cc1
IC50 ([1]; read-out: IC50): 1320 µM

CCOC(=O)COc1cccc(C)c1
IC50 ([1]; read-out: IC50): 182 µM

CCOC(=O)COc1cccc(CC)c1
IC50 ([1]; read-out: IC50): 1620 µM

C=CCc1ccc(OCC(=O)OCC)c(OC)c1
IC50 ([1]; read-out: IC50): 156 µM

CCCCCc1cc(OC)c(OC)cc1OC
IC50 ([1]; read-out: IC50): 84.6 µM

C=CCc1cc(OC)c(OCC(=O)O)cc1[N+](=O)[O-]
IC50 ([1]; read-out: IC50): 144 µM

C=CCc1ccc(OCCNC(=O)c2cccc(Cl)c2)c(OC)c1
IC50 ([1]; read-out: IC50): 239 µM

C/C=C/c1cc(OC)c(OC)cc1N
IC50 ([1]; read-out: IC50): 167 µM

CCCc1ccc(OCC(=O)O)c(OC)c1
Activity (Mus musculus [2]): -32.56%
Activity (Mus musculus [3]): -38.38%
Activity (Mus musculus [4]): -33.54%
Activity (Mus musculus [5]): -32.46%
Activity (Mus musculus [6]): -21.28%
Activity (Mus musculus [7]): -22.59%
Activity (Mus musculus [8]): -25.66%
Activity (Mus musculus [9]): -19.33%
Activity (Mus musculus [10]): -27.55%
Activity (Mus musculus [11]): -29.89%
Activity (Mus musculus [12]): -39.12%
Activity (Mus musculus [13]): -32.83%
Activity (Mus musculus [14]): -18.23%
Activity (Mus musculus [15]): -15.66%
Activity (Mus musculus [16]): -15.32%
Activity (Mus musculus [17]): -44.51%

CCCc1cc(OC)c(OCC(=O)OC)cc1[N+](=O)[O-]
Activity (Mus musculus [2]): -45.69%
Activity (Mus musculus [3]): -41.98%
Activity (Mus musculus [4]): -21.13%
Activity (Mus musculus [5]): -11.99%
Activity (Mus musculus [6]): -68.64%
Activity (Mus musculus [7]): -60.1%
Activity (Mus musculus [8]): -39.51%
Activity (Mus musculus [9]): -11.43%
Activity (Mus musculus [10]): -28.78%
Activity (Mus musculus [11]): -19.91%
Activity (Mus musculus [12]): -33.33%
Activity (Mus musculus [13]): -48.64%
Activity (Mus musculus [14]): -23.15%
Activity (Mus musculus [15]): -11.36%
Activity (Mus musculus [16]): -25.81%
Activity (Mus musculus [17]): -16.76%

CCOC(=O)COc1cccc(C(C)=O)c1
IC50 [1]: Not Active

C/C=C/c1cc(OC)c(OC)cc1Cl
IC50 ([1]; read-out: IC50): 71.4 µM

CCC(O)c1cc(OC)c(OC)cc1N (stereo not given)
IC50 ([1]; read-out: IC50): 153 µM

C=CCc1ccc(OCC(=O)O)c(OC)c1
IC50 ([1]; read-out: IC50): 73.4 µM

CCC(C)(C)C(=O)O[C@H]1C[C@@H](C)C=C2C=C[C@H](C)[C@H](CC[C@@H]3C[C@@H](O)CC(=O)O3)[C@H]21 [SIMVASTATIN]
IC50 ([1]; read-out: IC50): 95.2 µM

C/C=C/c1cc(OC)c(OC)cc1OC [TRANS-ASARONE]
IC50 ([1]; read-out: IC50): 2490 µM
